# ChEMBL document CHEMBL3414528, “Novel naftopidil-related derivatives and their biological effects as alpha1-adrenoceptors antagonists and antiproliferative agents” (Eur J Med Chem, 2015)
# Columns and labels:
# [1] = test system: DU-145; experiment: Cytotoxicity against human DU145 cells after 48 hrs by WST-8 assay; assay type: functional, cell-based; conditions: DU-145, 48 h
# [2] = biological target: T1, Alpha-1B adrenergic receptor (Rattus norvegicus, UniProt P15823); experiment: Antagonist activity at Sprague-Dawley rat spleen adrenergic alpha-1B receptor after 20 mins; conditions: read-out: pA2 (converted)
# T1 sequence (P15823 whole entry): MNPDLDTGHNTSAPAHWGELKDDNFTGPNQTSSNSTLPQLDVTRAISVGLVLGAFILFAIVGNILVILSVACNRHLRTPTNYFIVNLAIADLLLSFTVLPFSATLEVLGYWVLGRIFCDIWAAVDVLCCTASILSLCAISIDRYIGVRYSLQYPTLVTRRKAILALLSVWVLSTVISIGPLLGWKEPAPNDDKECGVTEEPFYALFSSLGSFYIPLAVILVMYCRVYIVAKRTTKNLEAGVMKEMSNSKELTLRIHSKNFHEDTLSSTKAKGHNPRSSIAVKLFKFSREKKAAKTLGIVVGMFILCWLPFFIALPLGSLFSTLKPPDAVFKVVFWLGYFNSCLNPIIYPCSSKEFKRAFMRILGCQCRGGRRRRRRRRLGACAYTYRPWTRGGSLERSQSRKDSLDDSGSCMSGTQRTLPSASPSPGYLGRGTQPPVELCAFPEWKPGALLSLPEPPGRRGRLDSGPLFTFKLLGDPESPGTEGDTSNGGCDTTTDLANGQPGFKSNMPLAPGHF
# Procedure, shortened: (§1)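 Isolated rat tissues (prostatic vas deferens, spleen, thoracic aorta) contracted with cumulative norepinephrine; concentration-response curves recorded in presence of increasing antagonist concentrations, antagonism read as rightward curve shift. Mean ± SEM of five to eight separate experiments.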
# [3] = organism: Rattus norvegicus; experiment: Selectivity ratio for Sprague-Dawley rat thoracic aorta adrenergic alpha-1D receptor to Sprague-Dawley rat spleen adrenergic alpha-1B receptor; assay type: tissue-based
# [4] = biological target: T2, Alpha-1D adrenergic receptor (Rattus norvegicus, UniProt P23944); experiment: Antagonist activity at Sprague-Dawley rat thoracic aorta adrenergic alpha-1D receptor after 20 mins; conditions: read-out: pA2 (converted); procedure, shortened: as §1
# T2 sequence (P23944 whole entry): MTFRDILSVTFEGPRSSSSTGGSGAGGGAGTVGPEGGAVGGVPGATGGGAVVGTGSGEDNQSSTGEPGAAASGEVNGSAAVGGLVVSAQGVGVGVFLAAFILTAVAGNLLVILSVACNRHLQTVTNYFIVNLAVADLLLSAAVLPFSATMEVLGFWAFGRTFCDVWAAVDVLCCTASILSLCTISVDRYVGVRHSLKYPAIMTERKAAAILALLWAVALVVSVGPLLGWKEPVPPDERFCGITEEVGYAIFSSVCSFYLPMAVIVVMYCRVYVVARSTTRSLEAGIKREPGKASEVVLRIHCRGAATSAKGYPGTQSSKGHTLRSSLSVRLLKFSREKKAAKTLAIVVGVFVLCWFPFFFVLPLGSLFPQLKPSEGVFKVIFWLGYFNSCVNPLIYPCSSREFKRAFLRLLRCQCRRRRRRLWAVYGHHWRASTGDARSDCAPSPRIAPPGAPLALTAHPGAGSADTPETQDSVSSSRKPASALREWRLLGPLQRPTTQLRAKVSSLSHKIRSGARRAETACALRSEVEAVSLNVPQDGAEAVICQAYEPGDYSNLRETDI
# [5] = organism: Rattus norvegicus; experiment: Selectivity ratio for Sprague-Dawley rat prostatic vas deferens adrenergic alpha-1A receptor to Sprague-Dawley rat spleen adrenergic alpha-1B receptor
# [6] = test system: LNCaP; experiment: Cytotoxicity against human LNCAP cells after 48 hrs by WST-8 assay; assay type: functional, cell-based
# [7] = Cytotoxicity against human PC3 cells after 48 hrs by WST-8 assay; assay type: functional, cell-based; conditions: PC-3, 48 h
# [8] = organism: Rattus norvegicus; experiment: Selectivity ratio for Sprague-Dawley rat thoracic aorta adrenergic alpha-1D receptor to Sprague-Dawley rat prostatic vas deferens adrenergic alpha-1A receptor
# [9] = biological target: T3, Alpha-1A adrenergic receptor (Rattus norvegicus, UniProt P43140); experiment: Antagonist activity at Sprague-Dawley rat prostatic vas deferens adrenergic alpha-1A receptor after 20 mins; conditions: read-out: pA2 (converted); procedure, shortened: as §1
# T3 sequence (P43140 whole entry): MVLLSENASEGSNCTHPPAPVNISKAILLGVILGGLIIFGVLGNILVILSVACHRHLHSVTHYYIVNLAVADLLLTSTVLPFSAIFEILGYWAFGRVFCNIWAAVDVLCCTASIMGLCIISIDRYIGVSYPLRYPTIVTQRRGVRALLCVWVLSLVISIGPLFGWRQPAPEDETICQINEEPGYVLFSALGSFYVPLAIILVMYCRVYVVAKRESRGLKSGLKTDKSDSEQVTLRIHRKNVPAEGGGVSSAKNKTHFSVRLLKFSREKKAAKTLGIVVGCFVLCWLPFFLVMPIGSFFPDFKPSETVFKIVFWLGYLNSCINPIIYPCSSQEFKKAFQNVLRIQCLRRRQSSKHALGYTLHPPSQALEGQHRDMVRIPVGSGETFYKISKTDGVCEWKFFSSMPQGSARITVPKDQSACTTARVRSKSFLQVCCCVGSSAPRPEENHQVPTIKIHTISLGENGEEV
# [10] = test system: DU-145; experiment: Cytotoxicity against human DU145 cells; assay type: functional, cell-based
# [11] = Cytotoxicity against human PC3 cells; assay type: functional, cell-based; conditions: PC-3
Kb [2],Kb [4],Kb [9],SMILES,IC50 [1],Ratio [3],Ratio [5],IC50 [6],IC50 [7],Ratio [8],IC50 [10],IC50 [11]
219 nM,34.7 nM,195 nM,COc1ccccc1N1CCN(CCCNC(=O)CCc2c[nH]c3ccccc23)CC1,,6.3,1.1,,,5.6,,
95.5 nM,5.13 nM,12.6 nM,COc1ccccc1N1CCN(CCCNC(=O)CCCc2c[nH]c3ccccc23)CC1,> 100000 nM,18.6,7.6,52300 nM,> 100000 nM,2.5,,
513 nM,5.25 nM,7.94 nM,COc1ccccc1N1CCN(CCCNC(=O)Cc2c[nH]c3ccccc23)CC1,,97.7,64.6,,,1.5,,
166 nM,5.5 nM,52.5 nM,COc1ccccc1N1CCN(CCCNC(=O)c2cn(C)c3ccccc23)CC1,,30.2,3.2,,,9.6,,

# Continued, molecule first:
SMILES,Kb [2],Kb [4],Kb [9],IC50 [1],Ratio [3],Ratio [5],IC50 [6],IC50 [7],Ratio [8],IC50 [10],IC50 [11]
COc1ccccc1N1CCN(CCCNC(=O)c2cc3ccc(Br)cc3[nH]2)CC1,209 nM,15.1 nM,69.2 nM,39300 nM,13.8,3,26700 nM,31200 nM,4.6,,
COc1ccccc1N1CCN(CCCNC(=O)c2ccc3[nH]ccc3c2)CC1,123 nM,11.7 nM,26.3 nM,,10.5,4.7,,,2.2,,
COc1cc2nc(N3CCN(C(=O)C4COc5ccccc5O4)CC3)nc(N)c2cc1OC (stereo not drawn) [DOXAZOSIN],,,,,,,,> 50000 nM,,,
COc1ccccc1N1CCN(CCCNC(=O)c2cc3cccc([N+](=O)[O-])c3[nH]2)CC1,646 nM,28.2 nM,58.9 nM,,22.9,11,,,2.1,,
COc1ccccc1N1CCN(CC(O)COc2cccc3ccccc23)CC1 (stereo not drawn) [NAFTOPIDIL],178 nM,11.7 nM,33.1 nM,> 50000 nM,15.1,5.4,> 50000 nM,> 50000 nM,2.8,22200 nM,33200 nM
COc1ccccc1N1CCN(CCCNC(=O)c2cc3cc(O)ccc3[nH]2)CC1,155 nM,26.9 nM,55 nM,,5.6,2.8,,,2,,
COc1ccc2[nH]c(C(=O)NCCCN3CCN(c4ccccc4OC)CC3)cc2c1,1450 nM,58.9 nM,77.6 nM,,24.5,18.6,,,1.3,,
COc1cc2nc(N3CCN(C(=O)C4CCCO4)CC3)nc(N)c2cc1OC (stereo not drawn) [TERAZOSIN],2.57 nM,1.48 nM,,,,,,,,,
COc1ccccc1N1CCN(CCCNC(=O)c2cc3cc(Cl)ccc3[nH]2)CC1,257 nM,19.5 nM,47.9 nM,47000 nM,13.2,5.4,28400 nM,36900 nM,2.5,,
